Key:
[1] = biological target: Human dihydroorotate dehydrogenase (DHODH) (Homo sapiens, UniProt Q02127); assay: In vitro DHODH enzyme inhibition assay; type: biochemical; details: for inhibition at 10 µM: read-out: Inhibition (%) at 10 μmol/L; for potency loss relative to naphthyl compound 24: vs. 24
[2] = In vivo single dose PK study in rats; details: male, Sprague-Dawley, rat, plasma
Summary of the method: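 Male Sprague–Dawley rats (n = 3 per route) received the test compound at 1 mg/kg i.v. or 10 mg/kg p.o. Heparinized blood was sampled at 5, 15 and 30 min and at 1, 2, 4, 8 and 24 h. Levels were quantified by LC/MS/MS, with noncompartmental PK analysis. For i.v., Cmax was taken as C0.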

[3] = tested on: collagen-induced arthritis (CIA) in Wistar rats; assay: Collagen-induced arthritis; type: in vivo; details: for arthritis score (stabilized, lastly): scale 0-4, model group around 2.3; for volumes of paws in CIA rats compared to model rats: orally once a day for 28 days, methotrexate 0.3 mg/kg
Summary of the method: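 Adult male Wistar rats (130–150 g) were immunized with emulsified bovine type II collagen on Days 1 and 7. Dosing was oral, once daily for 28 days, with 0.5% CMC-Na vehicle. Arthritis was scored 0–4 daily, blinded. Body weight was taken every 3 days, plus hind-paw volume and terminal joint histopathology. Data are mean ± SEM.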

ICR mice = assay: Acute toxicity study in mice; type: in vivo

Human dihydroorotate dehydrogenase (DHODH), sequence (Q02127 whole entry): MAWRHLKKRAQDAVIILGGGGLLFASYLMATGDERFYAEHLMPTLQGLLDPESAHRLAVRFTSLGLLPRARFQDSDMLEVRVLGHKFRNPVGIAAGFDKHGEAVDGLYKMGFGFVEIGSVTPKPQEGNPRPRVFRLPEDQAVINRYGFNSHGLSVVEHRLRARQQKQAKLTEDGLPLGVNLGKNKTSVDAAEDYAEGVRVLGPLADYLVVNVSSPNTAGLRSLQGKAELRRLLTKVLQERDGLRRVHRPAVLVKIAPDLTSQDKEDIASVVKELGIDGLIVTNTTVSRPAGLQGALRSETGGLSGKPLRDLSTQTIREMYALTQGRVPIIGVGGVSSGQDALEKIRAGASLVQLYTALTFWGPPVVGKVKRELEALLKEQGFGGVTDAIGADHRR

| inhibition at 10 µM [1] | IC50 [1] | Structure (SMILES) | also measured |
| --- | --- | --- | --- |
| 45.3% | – | O=C(COc1ccc([N+](=O)[O-])cc1)Nc1ccccc1C(=O)O [Compound 9, 2-(2-(4-Nitrophenoxy)acetamido)benzoic acid] | – |
| 31.7% | – | O=C(COc1ccccc1)Nc1ccccc1C(=O)O [Compound 10] | – |
| 85.6% | – | C/C(=C\c1ccccc1)C(=O)Nc1ccccc1C(=O)O [Compound 11] | – |
| 82.3% | 1040 ± 40 nM | C/C(=C\c1ccc(C(F)(F)F)cc1)C(=O)Nc1ccccc1C(=O)O [Compound 12] | – |
| 69.3% | 6110 ± 102 nM | C/C(=C\c1ccc(C(F)(F)F)nc1)C(=O)Nc1ccccc1C(=O)O [Compound 13] | – |
| 88.7% | 561 ± 14 nM | COc1ccc(/C=C(\C)C(=O)Nc2ccccc2C(=O)O)cc1 [Compound 14] | – |
| 86.6% | 836 ± 21 nM | C/C(=C\c1ccc(C(C)(C)C)cc1)C(=O)Nc1ccccc1C(=O)O [Compound 15] | – |
| 92.9% | 394 ± 4 nM | C/C(=C\c1ccc(C)c(C)c1)C(=O)Nc1ccccc1C(=O)O [Compound 16] | – |
| 91% | 384 ± 16 nM | C/C(=C\c1ccc(C)c(Cl)c1)C(=O)Nc1ccccc1C(=O)O [Compound 17] | – |
| 84.6% | 894 ± 63 nM | C/C(=C\c1ccc(Cl)c(C(F)(F)F)c1)C(=O)Nc1ccccc1C(=O)O [Compound 18] | – |
| 91.7% | 529 ± 24 nM | C/C(=C\c1ccc(Cl)c(Cl)c1)C(=O)Nc1ccccc1C(=O)O [Compound 19] | – |
| 91.5% | 612 ± 11 nM | COc1ccc(/C=C(\C)C(=O)Nc2ccccc2C(=O)O)cc1OC [Compound 20] | – |
| 89.4% | 724 ± 28 nM | C/C(=C\c1cc(Cl)cc(Cl)c1)C(=O)Nc1ccccc1C(=O)O [Compound 21] | – |
| 86.9% | 252 ± 17 nM | C/C(=C\c1ccc2c(c1)CCC2)C(=O)Nc1ccccc1C(=O)O [Compound 22] | – |
| 85.2% | 115 ± 1 nM | C/C(=C\c1ccc2c(c1)CCCC2)C(=O)Nc1ccccc1C(=O)O [Compound 23] | – |
| 93.9% | 75 ± 2 nM | C/C(=C\c1ccc2ccccc2c1)C(=O)Nc1ccccc1C(=O)O [Compound 24] | – |
| 88.2% | 129 ± 8 nM | COc1ccc2cc(/C=C(\C)C(=O)Nc3ccccc3C(=O)O)ccc2c1 [Compound 25] | – |
| 85.4% | 448 ± 8 nM | C/C(=C\c1ccc2cc(Br)ccc2c1)C(=O)Nc1ccccc1C(=O)O [Compound 26] | – |
| 96.8% | 256 ± 9 nM | C/C(=C\c1ccc2c(Cl)cccc2c1)C(=O)Nc1ccccc1C(=O)O [Compound 27] | – |
| 89.3% | 57 ± 2 nM | C/C(=C\c1ccc2ccccc2c1F)C(=O)Nc1ccccc1C(=O)O [Compound 28] | – |
| 96.4% | 78 ± 3 nM | C/C(=C\c1ccc2ccccc2c1Cl)C(=O)Nc1ccccc1C(=O)O [Compound 29] | – |
| 90.2% | 58 ± 1 nM | C/C(=C\c1ccc2ccccc2c1Br)C(=O)Nc1ccccc1C(=O)O [Compound 30] | – |
| 87.4% | 646 ± 9 nM | C/C(=C\c1cc2ccccc2cn1)C(=O)Nc1ccccc1C(=O)O [Compound 31] | potency loss relative to naphthyl compound 24 [1]: 8 fold |
| 84.3% | 317 ± 8 nM | C/C(=C\c1cc2ccccc2n1C)C(=O)Nc1ccccc1C(=O)O [Compound 32, (E)-2-(2-Methyl-3-(1-methyl-1H-indol-2-yl)acrylamido)benzoic acid] | potency loss relative to naphthyl compound 24 [1]: 4 fold |

| inhibition at 10 µM [1] | IC50 [1] | Structure (SMILES) | also measured |
| --- | --- | --- | --- |
| 89.8% | 626 ± 13 nM | C/C(=C\c1ccc(-c2ccccc2)cc1)C(=O)Nc1ccccc1C(=O)O [Compound 33] | – |
| 90.4% | 630 ± 14 nM | C/C(=C\c1ccc(Oc2ccccc2)cc1)C(=O)Nc1ccccc1C(=O)O [Compound 34] | – |
| 89.5% | 597 ± 6 nM | C/C(=C\c1cccc(Oc2ccccc2)c1)C(=O)Nc1ccccc1C(=O)O [Compound 35] | – |
| 76.1% | 1870 ± 48 nM | O=C(COc1ccc2ccccc2c1)Nc1ccccc1C(=O)O [Compound 36] | – |
| 20.3% | > 10000 nM | CC(C)(Oc1ccc2ccccc2c1)C(=O)Nc1ccccc1C(=O)O [Compound 37, 2-(2-Methyl-2-(naphthalen-2-yloxy)propanamido)benzoic acid] | – |
| 87.5% | 712 ± 12 nM | O=C(/C=C/c1ccc2ccccc2c1)Nc1ccccc1C(=O)O [Compound 38] | – |
| 88.6% | 61 ± 1 nM | O=C(Nc1ccccc1C(=O)O)/C(Cl)=C/c1ccc2ccccc2c1 [Compound 39] | – |
| 88.6% | 85 ± 4 nM | O=C(Nc1ccccc1C(=O)O)/C(Br)=C/c1ccc2ccccc2c1 [Compound 40] | – |
| 82.8% | 606 ± 31 nM | CC/C(=C\c1ccc2ccccc2c1)C(=O)Nc1ccccc1C(=O)O [Compound 41] | – |
| 90% | – | C/C(=C\c1ccc2ccccc2c1)C(=O)Nc1ccc(F)cc1C(=O)O [Compound 42] | improvement in potency for inhibition of DHODH vs. 24 ([1]; 42 vs. 24): 1 fold |
| 34.9% | > 10000 nM | C/C(=C\c1ccc2ccccc2c1)C(=O)Nc1cc(F)ccc1C(=O)O [Compound 43] | – |
| 83% | 623 ± 1 nM | C/C(=C\c1ccc2ccccc2c1)C(=O)Nc1ccc(Cl)cc1C(=O)O [Compound 44] | – |
| 80.8% | 1820 ± 20 nM | C/C(=C\c1ccc2ccccc2c1)C(=O)Nc1ccc(Br)cc1C(=O)O [Compound 45] | – |
| 82.9% | 688 ± 6 nM | C/C(=C\c1ccc2ccccc2c1)C(=O)Nc1ccc(C)cc1C(=O)O [Compound 46] | – |
| 48.2% | > 10000 nM | COc1ccc(NC(=O)/C(C)=C/c2ccc3ccccc3c2)c(C(=O)O)c1 [Compound 47] | – |
| 87.4% | 874 ± 5 nM | C/C(=C\c1ccc2ccccc2c1)C(=O)Nc1ccc(C(F)(F)F)cc1C(=O)O [Compound 48] | – |
| 79.3% | 2130 ± 110 nM | C/C(=C\c1ccc2ccccc2c1)C(=O)Nc1sccc1C(=O)O [Compound 49] | – |
| 74.1% | 1691 ± 14 nM | C/C(=C\c1ccc2ccccc2c1)C(=O)Nc1ccncc1C(=O)O [Compound 50, (E)-4-(2-Methyl-3-(naphthalen-2-yl)acrylamido)nicotinic acid] | – |
| 66.9% | 5350 ± 172 nM | C/C(=C\c1ccc2ccccc2c1)C(=O)Nc1ccccc1C(N)=O [Compound 51] | – |
| 29.6% | > 10000 nM | COC(=O)c1ccccc1NC(=O)/C(C)=C/c1ccc2ccccc2c1 [Compound 52, Methyl (E)-2-(2-methyl-3-(naphthalen-2-yl)acrylamido)benzoate] | DHODH inhibition, result in words [1]: completely inactive |
| 98% | – | C/C(=C\c1ccc2ccccc2c1F)C(=O)Nc1ccc(F)cc1C(=O)O [Compound 53] | – |
| 98.6% | – | C/C(=C\c1ccc2ccccc2c1Br)C(=O)Nc1ccc(F)cc1C(=O)O [Compound 55] | – |
| – | – | CN(Cc1cnc2nc(N)nc(N)c2n1)c1ccc(C(=O)N[C@@H](CCC(=O)O)C(=O)O)cc1 [methotrexate, reference compound] | volumes of paws in CIA rats compared to model rats ([3]; 54 at 10 and 30 mg/kg): significantly decreased |

| Structure (SMILES) | inhibition at 10 µM [1] | IC50 [1] | also measured |
| --- | --- | --- | --- |
| C/C(=C\c1ccc2ccccc2c1Cl)C(=O)Nc1ccc(F)cc1C(=O)O [Compound 54] | 98.7% | – | AUC ([2]; iv, 1 mg/kg): 381 µg·h/mL; Cmax ([2]; iv, 1 mg/kg): 31.5 µg/mL; Vd ([2]; iv, 1 mg/kg): 0.069 L/kg; clearance ([2]; iv, 1 mg/kg): 2.6 mL/h/kg; half-life ([2]; iv, 1 mg/kg): 18.1 h; bioavailability ([2]; oral, 10 mg/kg): 67.1%; AUC ([2]; po, 10 mg/kg): 2560 µg·h/mL; Cmax ([2]; po, 10 mg/kg): 77.8 µg/mL; Tmax ([2]; po, 10 mg/kg): 4.67 h; half-life ([2]; po, 10 mg/kg): 21.5 h; arthritis score (stabilized, lastly) ([3]; 10 mg/kg orally once a day for 28 days): around 1; arthritis score (stabilized, lastly) ([3]; 30 mg/kg orally once a day for 28 days): ~0.6; histopathological symptoms of arthritis in ankle joints (H&E) ([3]; 54 at 10 and 30 mg/kg, after four weeks of therapy, dose-dependent): significantly alleviated; volumes of paws in CIA rats compared to model rats ([3]; 54 at 10 and 30 mg/kg): significantly decreased; behavior and mortality (ICR mice; single intragastric dose 300 and 500 mg/kg, 14 days observation, n = 3): No obvious abnormal in behaviors or mortality; morphological examination of liver and kidney (ICR mice; single intragastric dose 300 and 500 mg/kg, day 14): did not find remarkable injury; body weight change compared to control group (ICR mice; single intragastric dose 300 and 500 mg/kg, end of experiment (day 14)): no significant change in body weight; tolerated dose (ICR mice; single intragastric dose, mice): ≥ 500 mg/kg |
